Type in all cases: functional, cell-based
Test [1] has as its system LNCaP. The experiment in a line: Reduction in phosphatidylcholine content in human LNCAP cells at 10 uM after 72 hrs by nile red staining based fluorescence microscopy. Summed up:
(§1)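 LNCaP cells were seeded at 3000/well on poly-L-ornithine-coated plates in phenol-red-free RPMI-1640 with 5% FBS for 48 h, then treated for 72 h. Cells were fixed in 4% paraformaldehyde for 20 min on ice and stained 20 min at RT in PBS with 1.0 μg/mL DAPI and 0.25 μg/mL Nile Red. Mean fluorescence was measured for neutral lipids (Cy3) and phospholipids (Cy5) in ~300 cells at 10×. Analysis used one-way ANOVA with Dunnett's test. DMSO was the negative control and TOFA the positive control. Duplicate points; three independent experiments.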

In test [2] the test system is LNCaP. The experiment in a line: Reduction in phosphatidylethanolamine content in human LNCAP cells at 10 uM after 72 hrs by nile red staining based fluorescence microscopy. An outline of the steps: as §1
The test system of test [3] is LNCaP. The experiment in a line: Reduction in sterol content in human LNCAP cells at 10 uM after 72 hrs by nile red staining based fluorescence microscopy. Summed up:
as §1

The subject of test [4] is LNCaP. The experiment in a line: Reduction in triglyceride content in human LNCAP cells at 10 uM after 72 hrs by nile red staining based fluorescence microscopy. An outline of the steps: as §1
Test [5] deals with LNCaP. The experiment in a line: Reduction in fatty acid content in human LNCAP cells at 10 uM after 72 hrs by nile red staining based fluorescence microscopy. Summed up:
as §1

Test [6] has as its system LNCaP. The experiment in a line: Reduction in phosphatidylserine content in human LNCAP cells at 10 uM after 72 hrs by nile red staining based fluorescence microscopy. An outline of the steps: as §1
The subject of test [7] is LNCaP. The experiment in a line: Growth inhibition of human LNCAP cells after 72 hrs by Alamar Blue assay. Summed up:
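LNCaP cells in phenol-red-free RPMI-1640 with 5% FBS were seeded 4000/well for 24 h, then treated with compounds diluted from DMSO into medium (DMSO ≤0.4%). Metabolic activity was read by AlamarBlue endpoint after 72 h. IC50 was calculated at 72 h. DMSO served as negative control and doxorubicin as positive control. Triplicate points; three independent experiments.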
In general terms: The colour change of resazurin is a common sign of viable cells or microbes.

In test [8] the test system is LNCaP. The experiment in a line: Reduction in phosphatidylethanolamine content in human LNCAP cells at 25 uM after 72 hrs by nile red staining based fluorescence microscopy. An outline of the steps:
as §1

The test system of test [9] is LNCaP. The experiment in a line: Antiproliferative activity against human LNCAP cells assessed as change in cell morphology at 10 to 100 uM measured up to 96 hrs by live-cell imaging method. An outline of the steps:
(§2)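 LNCaP cells (ATCC) grown in phenol-red-free RPMI-1640 with 5% FBS at 37 °C, 5% CO2, kept in log phase. Cells seeded 4000/well for 24 h, then treated with compounds in DMSO diluted in medium (DMSO ≤0.4%). Plates imaged every 2 h for 96 h by IncuCyte live-cell imaging; growth read as confluence; morphology recorded from the images. DMSO as vehicle control.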

Test [10] relates to LNCaP. The experiment in a line: Reduction in phosphatidylserine content in human LNCAP cells at 25 uM after 72 hrs by nile red staining based fluorescence microscopy. An outline of the steps:
as §1

Test [11] deals with LNCaP. The experiment in a line: Antiproliferative activity against human LNCAP cells assessed as enlargement, granulation and cell burst measured every 2 hrs for 96 hrs by live-cell imaging method. Summed up: as §2
Test [12] concerns LNCaP. The experiment in a line: Reduction in phosphatidylcholine content in human LNCAP cells at 25 uM after 72 hrs by nile red staining based fluorescence microscopy. Summed up:
as §1

Test [13] concerns LNCaP. The experiment in a line: Antiproliferative activity against human LNCAP cells assessed as enlargement, granulation and cell burst at 10 to 100 uM by live-cell imaging method. Conditions: TDE = time-dependent effect. Summed up: as §2
Test [14] deals with LNCaP. The experiment in a line: Reduction in triglyceride content in human LNCAP cells at 60 uM after 72 hrs by nile red staining based fluorescence microscopy. An outline of the steps:
as §1

The test system of test [15] is LNCaP. The experiment in a line: Reduction in phosphatidylcholine content in human LNCAP cells at 60 uM after 72 hrs by nile red staining based fluorescence microscopy. Summed up: as §1
Test [16] relates to LNCaP. The experiment in a line: Reduction in sterol content in human LNCAP cells at 60 uM after 72 hrs by nile red staining based fluorescence microscopy. An outline of the steps: as §1
Test [17] has as its system LNCaP. The experiment in a line: Reduction in phosphatidylethanolamine content in human LNCAP cells at 60 uM after 72 hrs by nile red staining based fluorescence microscopy. Summed up: as §1
Test [18] concerns LNCaP. The experiment in a line: Reduction in phosphatidylserine content in human LNCAP cells at 60 uM after 72 hrs by nile red staining based fluorescence microscopy. Summed up:
as §1

Test [19] deals with LNCaP. The experiment in a line: Reduction in fatty acid content in human LNCAP cells at 60 uM after 72 hrs by nile red staining based fluorescence microscopy. Summed up: as §1

Active and inactive are the calls of the source. The calls are words filed in the database; no cut-off is given here.

One may read the IC50 as the midpoint of a concentration-inhibition curve. Higher therefore signals a need for much substance.

In the case of `CCCCCCCCCCCCCCOc1ccc(C(=O)O)o1`, the result in the test with LNCaP [1], with LNCaP [2], with LNCaP [3], in the test with LNCaP [4], in the test on LNCaP [5] and in the test with LNCaP [6] was Active.
`CC(=O)OC[C@@]12[C@@H](OC(C)=O)CC[C@](C)(O)[C@]13OC(C)(COC(=O)c1ccccc1)[C@H](C[C@@H]2OC(=O)/C=C/c1ccccc1)[C@H]3OC(C)=O` (stereo partly specified): the half-maximal inhibitory concentration (IC50) with LNCaP [7] is over 10 µM.
In the test with LNCaP [7], `CC(=O)OC[C@@]12[C@@H](OC(C)=O)CC[C@](C)(O)[C@]13OC(C)(C)[C@H](C[C@@H]2OC(=O)/C=C/c1ccccc1)[C@H]3O` returned an IC50 of over 10 µM.
Take `CC(=O)OC[C@@]12[C@@H](OC(C)=O)CC[C@](C)(O)[C@]13OC(C)(C)[C@H]([C@H](O)[C@@H]2OC(=O)/C=C/c1ccccc1)[C@H]3OC(C)=O`: the IC50 with LNCaP [7] is over 10 µM.
Consider `CC(=O)OCC(=O)O[C@H]1CC[C@](C)(O)[C@]23OC(C)(COC(=O)c4ccccc4)[C@H]([C@H](O)[C@H](OC(=O)/C=C/c4ccccc4)[C@]12C)[C@H]3OC(C)=O` (stereo partly specified), for which the IC50 in the test on LNCaP [7] was over 10 µM.
Compound `C/C=C(\C)C(=O)OCC1(C)O[C@]23[C@H](OC(C)=O)[C@H]1C[C@H](OC(=O)/C=C/c1ccccc1)[C@]2(COC(C)=O)[C@@H](OC(=O)COC(C)=O)CC[C@]3(C)O` (stereo partly specified) gave a half-inhibitory concentration (IC50) in the test on LNCaP [7] of over 10 µM.
For the compound `CC(=O)OC[C@@]12[C@@H](OC(C)=O)CC[C@](C)(O)[C@]13OC(C)(COC(=O)c1ccccc1)[C@H](C[C@@H]2OC(=O)/C=C/c1ccccc1)[C@H]3O` (stereo partly specified), the half-maximal inhibitory concentration (IC50) in the test with LNCaP [7] is over 10 µM.
As for `C/C=C(\C)C(=O)OCC1(C)O[C@]23[C@H](OC(C)=O)[C@H]1[C@H](O)[C@H](OC(=O)/C=C/c1ccccc1)[C@]2(C)[C@@H](OC(=O)COC(C)=O)CC[C@]3(C)O` (stereo partly specified), the result in the test on LNCaP [8], in the test on LNCaP [9], in the test with LNCaP [10] and with LNCaP [12] was Active. In addition, the IC50 in the test on LNCaP [7] was over 10 µM. Also, the Activity entry in the test on LNCaP [11] was “Dose-dependent effect”; with LNCaP [13] it was “tde”.
Regarding `CC(=O)OC[C@@]12[C@@H](OC(C)=O)CC[C@](C)(O)[C@]13OC(C)(C)[C@H](C[C@@H]2OC(=O)/C=C/c1ccccc1)[C@H]3OC(C)=O`, the outcome with LNCaP [14], in the test with LNCaP [15], with LNCaP [16], in the test with LNCaP [17], in the test with LNCaP [18] and in the test on LNCaP [19] was Active. In the test with LNCaP [7], this compound came in with an IC50 of over 10 µM.
